# Results: ChEMBL document CHEMBL2321850, “Fragment-based discovery of 8-hydroxyquinoline inhibitors of the HIV-1 integrase-lens epithelium-derived growth factor/p75 (IN-LEDGF/p75) interaction” (J Med Chem, 2013)
# Legend:
# [1] = Inhibition of HIV-1 His6-tagged integrase interaction to FLAG-tagged LEDGF/p75 preincubated for 30 mins prior to LEDGF/p75 addition measured after 60 mins by alphascreen assay; set-up: species or system Human immunodeficiency virus 1
# Method in brief: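 His6-tagged IN (300 nM final) preincubated with compound (20 µM final) 30 min at 4 °C, then FLAG-LEDGF/p75 (300 nM final) added for 60 min at 4 °C; Ni-chelate donor and anti-FLAG acceptor beads (20 µg/mL each) added, 1 h at 30 °C, light-protected; acceptor-bead emission read.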
# [2] = Cytotoxicity against human LNCAP cells assessed as growth inhibition at 10 uM after 72 hrs by MTT assay; format: cell-based; conditions: read-out: Activity
# [3] = target: T1, Human immunodeficiency virus type 1 integrase (Human immunodeficiency virus 1, UniProt Q7ZJM1); test: Inhibition of HIV-1 integrase 3'-processing activity
# T1 sequence (Q7ZJM1 whole entry): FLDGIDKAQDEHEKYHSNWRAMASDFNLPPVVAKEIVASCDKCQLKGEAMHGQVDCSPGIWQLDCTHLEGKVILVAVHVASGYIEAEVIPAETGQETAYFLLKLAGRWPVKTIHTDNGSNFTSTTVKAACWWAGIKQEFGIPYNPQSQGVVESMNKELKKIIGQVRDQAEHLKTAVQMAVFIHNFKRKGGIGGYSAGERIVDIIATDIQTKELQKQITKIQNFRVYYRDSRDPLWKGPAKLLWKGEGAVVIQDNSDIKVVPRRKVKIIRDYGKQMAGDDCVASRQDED
# LNCaP = test: Cytotoxicity against human LNCAP cells assessed as inhibition of cell proliferation after 72 hrs by MTT assay; format: cell-based
# [4] = tested on: Human immunodeficiency virus 1; test: Inhibition of HIV-1 FLAG-6x-His-tagged integrase interaction to FLAG-tagged LEDGF/p75 at 10 uM preincubated for 30 mins prior to LEDGF/p75 addition measured after 60 mins by quenching assay
# [5] = target: T1, Human immunodeficiency virus type 1 integrase; test: Inhibition of HIV-1 integrase strand transfer activity
# MT4 = test: Cytotoxicity against human MT4 cells assessed as cell viability after 72 hrs by MTT assay; format: cell-based; conditions: mt4, 72 h
# Method in brief: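 MT-4 cells exposed to fivefold serial dilutions of compound run in parallel with the antiviral MTT cytopathic-effect assay; CC50 taken as the concentration killing 50% of MT-4 cells.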
# [6] = tested on: Human immunodeficiency virus; test: Antiviral activity against HIV infected human MT4 cells assessed as decrease of virus-induced cytopathic effect after 72 hrs by MTT assay; format: functional, organism-based; conditions: Human immunodeficiency virus 1, MT4, 72 h
# Method in brief: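 MT-4 cells infected with 100 to 300 CCID50 of HIV (CCID50 from virus-stock titration on MT-4) in presence of fivefold serial compound dilutions; protection from viral cytopathic effect read by MTT; EC50 = concentration giving 50% protection. CC50 in MT-4 cells measured in parallel.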
SMILES,IC50 [1] [µM],"inhibition at 72 h, 10 µM [2] [%]",IC50 [3] [µM],CC50 (LNCaP) [µM],inhibition [4] [%],IC50 [5] [µM],CC50 (MT4) [µM],EC50 [6] [µM]
O=C(CC(Sc1cccc2cccnc12)c1ccc(F)cc1)c1cccs1 (configuration not stated),3,21,> 20,> 10,< 50,> 20,–,–
CCCC(=O)NC(c1ccc(OC)cc1)c1ccc2cccnc2c1O (configuration not stated),4,–,> 20,0.62,< 50,> 20,–,–
CCC(=O)NC(c1ccc(OC)c(OC)c1)c1cc(Cl)c2cccnc2c1O (configuration not stated),4,–,> 20,3,< 50,> 20,–,–
Oc1ccc(CN2CCN(c3ccccn3)CC2)c2cccnc12,1.9,–,> 20,> 10,< 50,> 20,9,> 9
Oc1ccc(CN2CCCCC2)c2cccnc12,0.4,–,> 20,> 10,< 50,> 20,9,> 9
COc1cccc(NCc2ccc(O)c3ncccc23)c1,3.2,–,> 20,5,< 50,> 20,–,–
Oc1ccc(CN2CCN(Cc3ccccc3)CC2)c2cccnc12,2.2,–,> 20,> 10,< 50,> 20,11,> 11
Cc1cccc(NCc2ccc(O)c3ncccc23)c1,4,–,> 20,> 10,< 50,> 20,9,> 9
CCOC(=O)C1CCN(Cc2ccc(O)c3ncccc23)CC1,2.2,–,> 20,> 10,< 50,> 20,–,–
COc1cccc(C(NC(C)=O)c2ccc3cccnc3c2O)c1 (configuration not stated),2,–,> 20,0.58,< 50,> 20,–,–
COc1ccc(C(NC(C)=O)c2cc([N+](=O)[O-])c3cccnc3c2O)cc1OC (configuration not stated),3.9,–,> 20,> 10,< 50,> 20,42,> 42
Cc1cccnc1NCc1ccc(O)c2ncccc12,3.5,–,> 20,> 10,< 50,> 20,11,> 11
CCC(=O)NC(c1ccco1)c1cc(Cl)c2cccnc2c1O (configuration not stated),4,–,> 20,0.72,< 50,> 20,–,–
CCOC(=O)N1CCN(Cc2ccc(O)c3ncccc23)CC1,1.5,–,> 20,> 10,< 50,> 20,9,> 9
Cc1ccccc1NCc1ccc(O)c2ncccc12,1.4,0,> 20,> 10,< 50,> 20,9,> 9
Oc1ccc(CNc2ccccc2Cl)c2cccnc12,4.8,–,> 20,> 10,< 50,> 20,34,> 34
O=C(CC(Sc1cccc2cccnc12)c1ccc(OC(F)F)cc1)c1ccco1 (configuration not stated),3,73,> 20,0.8,< 50,> 20,2,> 2
CN1CCN(Cc2ccc(O)c3ncccc23)CC1,0.8,–,> 20,> 10,< 50,> 20,35,> 35
CC(=O)NC(c1ccccc1)c1cc(Cl)c2cccnc2c1O (configuration not stated),3,–,> 20,0.74,< 50,> 20,–,–
Cc1cccc(NCc2ccc(O)c3ncccc23)n1,2.8,–,> 20,> 10,< 50,> 20,2,> 2
